Reference: ChEMBL document CHEMBL1138932, “Synthesis and anti-hepatitis B virus activity of novel benzimidazole derivatives” (J Med Chem, 2006)
The source made the active and inactive calls. The rule behind the calls is not given here.

Tests used:
HepG2 [1] = assay: Cytotoxicity against HepG2.2.15 cells; format: functional; conditions: Homo sapiens
Procedure, shortened: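 HepG 2.2.15 cells exposed to compound; CC50 taken as the concentration required for 50% extinction of the cells.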

Hepatitis B virus = assay: Inhibition of HBV DNA replication; format: functional, organism-based
Procedure, shortened: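 Antiviral assay in HepG 2.2.15 cells; read-out is cytoplasmic HBV-DNA synthesis. IC50 is the concentration giving 50% inhibition of HBV DNA synthesis.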

HepG2 [2] = assay: Selectivity index, CC50 for HepG2.2.15 cells/IC50 for HBV; format: functional
Procedure, shortened: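 Ratio CC50/IC50. CC50 is the concentration giving 50% extinction of HepG 2.2.15 cells. IC50 is the concentration giving 50% inhibition of cytoplasmic HBV-DNA synthesis.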

Row | Structure (SMILES) | CC50 (HepG2 [1]) | IC50 (Hepatitis B virus) | Selectivity index (HepG2 [2]) | Activity (Hepatitis B virus)
1 | Cc1ccc(S(=O)(=O)n2c(CCN3C(=O)c4ccccc4C3=O)nc3cc(F)c(F)cc32)cc1 | 31 µM | 1200 nM | 26 | –
2 | Cn1c(CCC2CCCO2)nc2cc(Cl)c(Cl)cc21 (centres undefined) | 56 µM | 10300 nM | 5 | –
3 | O=C1c2ccccc2C(=O)N1CCc1nc2ccccc2n1S(=O)(=O)c1cccc(C(F)(F)F)c1 | 10 µM | 30400 nM | 0.3 | –
4 | CCCc1nc2cc(Cl)c(Cl)cc2n1C | 24.6 µM | 3900 nM | 6 | –
5 | O=C1c2ccccc2C(=O)N1CCc1nc2ccccc2n1S(=O)(=O)c1ccccc1 | 28 µM | 2200 nM | 13 | –
6 | O=C1c2ccccc2C(=O)N1CCc1nc2cc(Cl)c(Cl)cc2n1S(=O)(=O)c1ccc([N+](=O)[O-])cc1 | 181 µM | 50200 nM | 4 | –
7 | Cn1c(CCc2ccncc2)nc2cc(Cl)c(Cl)cc21 | 35.8 µM | 4600 nM | 8 | –
8 | Cc1ccc(S(=O)(=O)n2c(CCN3Cc4ccccc4C3=O)nc3cc(Cl)c(Cl)cc32)cc1 | 23 µM | 3400 nM | 7 | –
9 | Cc1ccc(Cn2c(CCN3C(=O)c4ccccc4C3=O)nc3cc(Cl)c(Cl)cc32)cc1 | > 500 µM | 700 nM | >714 | –
10 | Cn1c(CCc2cccs2)nc2cc(Cl)c(Cl)cc21 | 16 µM | – | – | inactive
11 | Cc1ccc(S(=O)(=O)n2c(CCCN3C(=O)c4ccccc4C3=O)nc3cc(Cl)c(Cl)cc32)cc1 | 13 µM | 340 nM | 38 | –
12 | Cc1ccc(Cn2c(CCN)nc3cc(Cl)c(Cl)cc32)cc1 | 4 µM | 1400 nM | 3 | –
13 | Nc1ccn([C@@H]2CS[C@H](CO)O2)c(=O)n1 [LAMIVUDINE] | > 1000 µM | 380 nM | >2632 | –
14 | Cc1ccc(S(=O)(=O)n2c(N3C(=O)c4ccccc4C3=O)nc3cc(Cl)c(Cl)cc32)cc1 | 122 µM | 19400 nM | 6 | –
15 | O=C1c2ccccc2C(=O)N1CCc1nc2cc(F)c(F)cc2n1S(=O)(=O)c1ccc(C(F)(F)F)cc1 | 11 µM | 3200 nM | 3 | –
16 | O=C1c2ccccc2C(=O)N1CCc1nc2cc(F)c(F)cc2n1S(=O)(=O)c1cccc([N+](=O)[O-])c1 | 10 µM | 140 nM | 71 | –

Row | Structure (SMILES) | CC50 (HepG2 [1]) | IC50 (Hepatitis B virus) | Selectivity index (HepG2 [2]) | Activity (Hepatitis B virus)
17 | Cc1ccc(S(=O)(=O)n2c(CN3C(=O)c4ccccc4C3=O)nc3cc(Cl)c(Cl)cc32)cc1 | 90 µM | 500 nM | 180 | –
18 | Cn1c(CCc2ccco2)nc2cc(Cl)c(Cl)cc21 | 5.9 µM | – | – | inactive
19 | O=C1c2ccccc2C(=O)N1CCc1nc2cc(F)c(F)cc2n1S(=O)(=O)c1ccccc1[N+](=O)[O-] | 77 µM | 640 nM | 120 | –
20 | Cn1c(CCc2ccccc2)nc2cc(Cl)c(Cl)cc21 | 15.3 µM | – | – | inactive
21 | CS(=O)(=O)n1c(CCN2C(=O)c3ccccc3C2=O)nc2cc(Cl)c(Cl)cc21 | 175 µM | – | – | inactive
22 | O=C1c2ccccc2C(=O)N1CCc1nc2cc(Cl)c(Cl)cc2[nH]1 | 330 µM | 300000 nM | 1 | –
23 | Cc1ccc(S(=O)(=O)n2c(CCN3C(=O)c4ccccc4C3=O)nc3ccccc32)cc1 | 164 µM | 2200 nM | 75 | –
24 | CC(C)c1ccc(S(=O)(=O)n2c(CCN3C(=O)c4ccccc4C3=O)nc3cc(Cl)c(Cl)cc32)cc1 | 17 µM | 700 nM | 24 | –
25 | Nc1ncnc2c1ncn2CCOCP(=O)(O)O [ADEFOVIR] | 203 µM | 1300 nM | 156 | –
26 | Cn1c(CCN2C(=O)c3ccccc3C2=O)nc2cc(Cl)c(Cl)cc21 | > 1000 µM | 900 nM | >1111 | –
27 | Cn1c(CCC2CCCCC2)nc2cc(Cl)c(Cl)cc21 | > 500 µM | 18500 nM | >27 | –
28 | COc1ccc(S(=O)(=O)n2c(CCN3C(=O)c4ccccc4C3=O)nc3cc(Cl)c(Cl)cc32)cc1 | 189 µM | 7200 nM | 26 | –
29 | Cc1ccc(C(=O)n2c(CCN3C(=O)c4ccccc4C3=O)nc3cc(Cl)c(Cl)cc32)cc1 | > 1000 µM | 53200 nM | >19 | –
30 | Cc1ccc(S(=O)(=O)n2c(CCN3C(=O)C=CC3=O)nc3cc(Cl)c(Cl)cc32)cc1 | 33 µM | 680 nM | 49 | –
31 | Cc1ccc(S(=O)(=O)n2c(CCN3C(=O)c4ccccc4C3=O)nc3cc(Cl)c(Cl)cc32)cc1 | 867 µM | 2900 nM | 299 | –
